# Experimental data taken from ChEMBL document CHEMBL1141368, “Identification of a nonpeptidic and conformationally restricted bradykinin B1 receptor antagonist with anti-inflammatory activity” (J Med Chem, 2007).
# How the values were obtained:
# B1 bradykinin receptor [1] = target: T1, B1 bradykinin receptor (Homo sapiens, UniProt P46663); assay: Antagonistic activity at human bradykinin B1 receptor expressed in CHO cells assessed as effect on DAK-mediated calcium mobilization; assay type: functional, cell-based
# T1 sequence (P46663 whole entry): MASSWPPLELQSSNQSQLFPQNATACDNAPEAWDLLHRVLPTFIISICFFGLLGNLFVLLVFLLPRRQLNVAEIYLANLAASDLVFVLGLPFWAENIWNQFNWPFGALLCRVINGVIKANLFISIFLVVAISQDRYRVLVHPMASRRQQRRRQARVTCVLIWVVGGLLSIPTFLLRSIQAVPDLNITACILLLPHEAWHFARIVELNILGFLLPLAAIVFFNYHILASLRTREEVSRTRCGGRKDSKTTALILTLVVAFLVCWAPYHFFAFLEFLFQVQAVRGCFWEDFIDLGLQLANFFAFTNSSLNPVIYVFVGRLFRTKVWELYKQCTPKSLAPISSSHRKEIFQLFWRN
# How it was run: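 B1 receptor cDNA transfected into CHO cells; antagonist potency given as IC50 ± SEM with the number of determinations (n).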
# Rattus norvegicus [2] = assay: Reduction of edema formation in rat reverse passive arthus model at 3 mg/kg, po; assay type: ADME, organism-based; parameters: dose 3 mg/kg, route oral; settings: in vivo
# B2 bradykinin receptor = target: T2, B2 bradykinin receptor (Homo sapiens, UniProt P30411); assay: Displacement of [3H]bradykinin from human bradykinin B2 receptor expressed in CHO-K1 cells; assay type: cell-based
# T2 sequence (P30411 whole entry): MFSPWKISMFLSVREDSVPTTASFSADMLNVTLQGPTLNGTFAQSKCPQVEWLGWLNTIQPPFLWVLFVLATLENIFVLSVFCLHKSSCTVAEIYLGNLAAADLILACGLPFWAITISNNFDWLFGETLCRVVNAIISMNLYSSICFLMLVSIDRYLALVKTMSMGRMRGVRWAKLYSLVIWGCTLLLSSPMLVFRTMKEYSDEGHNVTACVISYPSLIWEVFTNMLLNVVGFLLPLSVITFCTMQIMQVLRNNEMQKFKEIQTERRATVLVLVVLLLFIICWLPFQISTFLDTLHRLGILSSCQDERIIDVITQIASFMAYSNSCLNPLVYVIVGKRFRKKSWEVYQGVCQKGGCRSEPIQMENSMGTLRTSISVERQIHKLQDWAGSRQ
# B1 bradykinin receptor [3] = target: T1, B1 bradykinin receptor; assay: Displacement of [3H]DAK from human bradykinin B1 receptor expressed in CHO-D cells; assay type: cell-based
# Rattus norvegicus [4] = assay: Reduction of exudates volume in rat reverse passive arthus model at 60 mg/kg, sc relative to control; assay type: functional; parameters: scale not given: the % may be the effect or the level left; settings: route subcutaneous
# How it was run: (§1)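 Reverse passive Arthus inflammation model in rats; drug given s.c. at 30, 60 or 90 mg/kg; exudate volume expressed relative to saline-treated animals and tested for statistical significance.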
# [5] = AUC (0-t) in rat at 1 mg/kg, iv; assay type: ADME, organism-based; parameters: dose 1 mg/kg, route intravenous; settings: plasma
# [6] = AUC (0-inf) in rat at 10 mg/kg, sc; assay type: ADME, organism-based; parameters: time infinity, dose 10 mg/kg, route subcutaneous; settings: plasma
# [7] = Half life in rat at 10 mg/kg, sc; assay type: ADME, organism-based; parameters: dose 10 mg/kg, route subcutaneous; settings: in vivo
# [8] = Tmax in rat at 10 mg/kg, sc; assay type: ADME, organism-based; parameters: dose 10 mg/kg, route subcutaneous; settings: in vivo
# Rattus norvegicus [9] = assay: Relevant drug concentration for 5-6 hrs in rat at 90 mg/kg, sc; assay type: ADME, organism-based; parameters: dose 90 mg/kg, route subcutaneous; settings: in vivo
# [10] = AUC (0-t) in rat at 10 mg/kg, sc; assay type: ADME, organism-based; parameters: dose 10 mg/kg, route subcutaneous; settings: plasma
# [11] = Mean residence time in rat at 1 mg/kg, iv; assay type: ADME, organism-based; parameters: dose 1 mg/kg, route intravenous; settings: in vivo
# [12] = AUC (0-inf) in rat at 1 mg/kg, iv; assay type: ADME, organism-based; parameters: time infinity, dose 1 mg/kg, route intravenous; settings: plasma
# [13] = Clearance in rat at 10 mg/kg, sc; assay type: ADME, organism-based; parameters: dose 10 mg/kg, route subcutaneous; settings: in vivo
# Rattus norvegicus [14] = assay: Reduction of exudates volume in rat reverse passive arthus model at 90 mg/kg, sc relative to control; assay type: functional; parameters: scale not given: the % may be the effect or the level left; settings: route subcutaneous; how it was run: as §1
# Rattus norvegicus [15] = assay: Reduction of exudates volume in rat carrageenan-induced pleurisy model at 90 mg/kg, sc relative to control; assay type: functional; parameters: scale not given: the % may be the effect or the level left; settings: route subcutaneous
# [16] = Cmax in rat at 10 mg/kg, sc; assay type: ADME, organism-based; parameters: dose 10 mg/kg, route subcutaneous; settings: in vivo
# [17] = Half life in rat at 1 mg/kg, iv; assay type: ADME, organism-based; parameters: dose 1 mg/kg, route intravenous; settings: in vivo
# Plasma = assay: Fraction unbound in rat plasma; assay type: ADME, cell-free
# [18] = Bioavailability in rat at 10 mg/kg, sc; assay type: ADME, organism-based; settings: in vivo
# [19] = Volume of distribution in rat at 1 mg/kg, iv; assay type: ADME, organism-based; parameters: dose 1 mg/kg, route intravenous; settings: in vivo, read-out: Vss
# Rattus norvegicus [20] = assay: Reduction of exudates volume in rat reverse passive arthus model at 30 mg/kg, sc relative to control; assay type: functional; parameters: scale not given: the % may be the effect or the level left; settings: route subcutaneous; how it was run: as §1
SMILES,IC50 (B1 bradykinin receptor [1]),Ki (B2 bradykinin receptor),Ki (B1 bradykinin receptor [3]),further results
O=C(C[C@H](NS(=O)(=O)c1ccc2ccccc2c1)c1ccccc1)NCc1ccc(CN2CCCCC2)cc1,> 4000 nM,–,–,–
COc1ccc2c(c1)c(CC(=O)O)c(C)n2C(=O)c1ccc(Cl)cc1 [INDOMETHACIN],–,–,–,Activity (Rattus norvegicus [2]): Not Active
O=C(C[C@@H](NS(=O)(=O)c1ccc2ccccc2c1)c1ccccc1)N[C@@H]1CCc2cc(CN3CCCCC3)ccc21,5.6 nM,49.2 µM,1.6 nM,–
O=C(C[C@@H](NS(=O)(=O)c1ccc2ccccc2c1)c1ccccc1)NCc1ccc(CN2CCCCC2)cc1,447 nM,–,132 nM,–
O=C(C[C@@H](NS(=O)(=O)c1ccc2ccccc2c1)c1ccccc1)N[C@H]1CCc2cc(CN3CCCCC3)ccc21,183 nM,13.3 µM,241 nM,–
O=C(C[C@@H](NS(=O)(=O)c1ccc2ccccc2c1)c1ccccc1)NCCc1ccc(CN2CCCCC2)cc1,540 nM,–,–,–
O=C(C[C@@H](NS(=O)(=O)c1ccc2ccccc2c1)c1ccccc1)N[C@H]1CCOc2cc(CN3CCCCC3)ccc21,–,> 20 µM,–,–
CN1c2cc(CN3CCCCC3)ccc2[C@H](NC(=O)C[C@@H](NS(=O)(=O)c2ccc3ccccc3c2)c2ccccc2)CS1(=O)=O,14 nM,16 µM,15.8 nM,–

# The next lines start with results.
IC50 (B1 bradykinin receptor [1]),Ki (B2 bradykinin receptor),Ki (B1 bradykinin receptor [3]),SMILES,further results
10.7 nM,35 µM,1.3 nM,CN1c2cc(CN3CCCCC3)ccc2[C@@H](NC(=O)C[C@@H](NS(=O)(=O)c2ccc3ccccc3c2)c2ccccc2)CS1(=O)=O,–
–,> 50 µM,–,O=C(C[C@@H](NS(=O)(=O)c1ccc2ccccc2c1)c1ccccc1)N[C@@H]1CCOc2cc(CN3CCCCC3)ccc21,Activity (Rattus norvegicus [4]): 10%; AUC(0-t) [5]: 194 ng·h/mL; AUC(0-inf) [6]: 2090 ng·h/mL; half-life [7]: 132 min; Tmax [8]: 24 min; concentration (Rattus norvegicus [9]): 125 nM; AUC(0-t) [10]: 1960 ng·h/mL; MRT [11]: 1.5 h; AUC(0-inf) [12]: 201 ng·h/mL; CL/F [13]: 79.6 mL/min/kg; Activity (Rattus norvegicus [14]): 26%; Activity (Rattus norvegicus [15]): 22%; Cmax [16]: 825 ng/mL; half-life [17]: 84 min; Fu (Plasma): 0.032; bioavailability [18]: 106%; Vd [19]: 7.43 L/kg; Activity (Rattus norvegicus [20]): 14%
325 nM,–,–,O=C(C[C@@H](NS(=O)(=O)c1ccc2ccccc2c1)c1ccccc1)NC1CCc2cc(CCN3CCCCC3)ccc2C1 (stereo partly drawn),–
302 nM,–,17 nM,C[C@@H](NC(=O)C[C@@H](NS(=O)(=O)c1ccc2ccccc2c1)c1ccccc1)c1ccc(CN2CCCCC2)cc1,–
359 nM,56 µM,382 nM,O=C(CC(NS(=O)(=O)c1ccc2ccccc2c1)c1ccccc1)NCc1ccc(CN2CCCCC2)cc1 (racemic),–
